Bioassay records (PubChem BioAssay)
HCT116 PTEN-null: PTEN-deleted cell growth suppression; viability, % at 10 µM; actives 1.2% (n = 140,000); HCT116 PTEN-null viability, CellTiter-Glo, 60 h; hits give low values; AID 827;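 active = viability at or below a set limit, 4 SD under the median of all tested compounds, cut at about 3.7% in these data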;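 also: PTEN knockout HCT116 line with beta catenin targeted HCT116 as companion control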
H69AR growth 86K: growth inhibitors of human H69AR lung tumor cells. actives 6% (n = 85,000). H69AR lung tumor viability, ATP luminescence, 72 h; hits give low values. viability, % at 10 µM. AID 598;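 active = viability at or below 40%; inactive = viability above 40%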;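 also: multidrug resistant small cell line overexpressing MRP-1 efflux transporter; 100% = mean luminescence of untreated control wells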
HUVEC prolif 384: blocks proliferation of human endothelial cells; actives 1.1% (n = 86,000); HUVEC proliferation, CellTiter-Glo luminescence, 72 h; hits give low values; viability, % at 10 µM (by protocol);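 active = viability at or below 30%; inactive = viability above 30%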;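 also: 100% = median luminescence of DMSO-only cell control wells on each plate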
bCat KO growth: beta-catenin-lacking colon tumor cell growth suppression; HCT116 beta-catenin knockout viability, CellTiter-Glo, 60 h; hits give low values; viability, % at 10 µM; actives 1.5% (n = 140,000); AID 818;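 active = viability at or under a set limit, the compound median less 4 SD, cut at about 6% in these data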;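 also: 0% = Hyamine 1622 control at 20 µM and 100% = untreated cell control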
Lung fibro prol: blocks proliferation of human lung fibroblasts; AID 719; actives 1.1% (n = 85,000); viability, % at 10 µM; LL 47 human lung fibroblast viability, ATP luminescence; hits give low values;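 active = viability at or below 50% in the single dose screen; inactive = viability above 50%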;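 also: compound exposure lasted 72 h before the ATP readout; 100% = median luminescence of untreated cell-only wells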
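Assay system: human lung fibroblast line LL 47, low passage. Input: 1,150 fibroblasts seeded per well. Times: overnight cell rest, 72 h compound treatment at 37 °C. Evaluation: % viability of median cell-only signal. Technique: luminescent ATP detection, CellTiter-Glo. Control set: cell-only wells, no compound.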
Starred values were filed as active, the others as inactive. The entries come from a sample that favours hits as a whole.

CC(C)Cn1c(=O)c(C(=O)Nc2ccccc2S(N)(=O)=O)c(O)c2ccccc21 was read as HCT116 PTEN-null 81 and bCat KO growth 96.
`CCC(C)NC(=O)C1CC(c2cccc(OC)c2)=NO1` (stereo not drawn) gave HCT116 PTEN-null 94, H69AR growth 86K 86, HUVEC prolif 384 92, bCat KO growth 104 and Lung fibro prol 90.
O=C(NC1(C(F)(F)F)Oc2ccccc2O1)N1CCCC1 was read as HCT116 PTEN-null 75, H69AR growth 86K 28*, HUVEC prolif 384 65, bCat KO growth 70 and Lung fibro prol 81.
Screening CCn1c(C2CC(=O)N(c3ccc(C)c(C)c3)C2)nc2ccccc21 (stereo not drawn) returned H69AR growth 86K 86, HUVEC prolif 384 95 and Lung fibro prol 101.
`O=C(Nc1ccc2oc(-c3ccccc3Cl)nc2c1)c1cncc(Br)c1` gave HCT116 PTEN-null 66, H69AR growth 86K 18*, HUVEC prolif 384 17*, bCat KO growth 75 and Lung fibro prol 66.
Screening Cc1ccc(S(=O)(=O)c2c(C)nn(C(C)(C)C)c2OC(=O)c2ccco2)cc1 returned HCT116 PTEN-null 121, H69AR growth 86K 54, HUVEC prolif 384 14*, bCat KO growth 93 and Lung fibro prol 109.
O=C1N(CN2CCN(c3cccc(Cl)c3)CC2)c2ccccc2C12OCCCO2 was read as HCT116 PTEN-null 89, H69AR growth 86K 80, HUVEC prolif 384 89, bCat KO growth 91 and Lung fibro prol 95.
COc1ccc(-c2nc(C#N)c(NCc3ccccc3Cl)o2)cc1OC was read as HCT116 PTEN-null 6, H69AR growth 86K 5.7*, HUVEC prolif 384 59, bCat KO growth 23 and Lung fibro prol 93.
For CCOC(=O)/C(C#N)=C1/C=CN(c2ccccc2)C=N1 the results were HCT116 PTEN-null 95, H69AR growth 86K 39*, HUVEC prolif 384 98, bCat KO growth 97 and Lung fibro prol 103.
For CCN(c1ccccc1)S(=O)(=O)c1ccc(Oc2ccc(-n3ccnc3)cc2)nc1 the results were HCT116 PTEN-null 52, H69AR growth 86K 64, HUVEC prolif 384 75, bCat KO growth 55 and Lung fibro prol 49*.
For O=C1c2ccccc2NC(c2ccc(Cl)cc2Cl)N1O (stereo not drawn) the results were HCT116 PTEN-null 8, HUVEC prolif 384 80, bCat KO growth 3.5* and Lung fibro prol 72.
For Nc1ccc2c(c1)C(=O)C(=O)c1ccccc1-2 the results were HCT116 PTEN-null 1.1*, H69AR growth 86K 0.2*, HUVEC prolif 384 3.1*, bCat KO growth 1.0* and Lung fibro prol 2.1*.
`CCOC(=O)c1cccc(NC(=O)c2cncc(Br)c2)c1` gave HCT116 PTEN-null 95 and bCat KO growth 96.
For CC(=O)Nc1ccc(S(=O)(=O)NCC(=O)OCC(=O)N2CCc3ccccc32)cc1 the results were HCT116 PTEN-null 93 and bCat KO growth 95.
`Cc1ccc(-c2cc(-c3ccccc3O)nc(N/N=C/c3cccnc3)n2)cc1` gave HCT116 PTEN-null 2.9* and bCat KO growth 4.0*.
`CCc1ccc(S(=O)(=O)NCCc2csc(-c3ccccc3)n2)s1` gave HCT116 PTEN-null 73, H69AR growth 86K 89, HUVEC prolif 384 80, bCat KO growth 67 and Lung fibro prol 92.
For COc1ccc(OC)c(C2=NOC(C(=O)NCc3ccco3)C2)c1 (stereo not drawn) the results were HCT116 PTEN-null 64, H69AR growth 86K 33*, HUVEC prolif 384 80, bCat KO growth 72 and Lung fibro prol 95.
`Cc1ccc(C)c(CSc2nnc(CCN)o2)c1` gave HCT116 PTEN-null 87, H69AR growth 86K 31*, HUVEC prolif 384 55, bCat KO growth 76 and Lung fibro prol 71.
For CCCC1Cc2c(sc3nc(SC)nc(N)c23)CO1 (stereo not drawn) the results were HCT116 PTEN-null 99, HUVEC prolif 384 101, bCat KO growth 96 and Lung fibro prol 101.
For Cc1ccc(NC2=C(Cl)C(=O)c3ccccc3C2=O)cc1 the results were HCT116 PTEN-null 0.8* and bCat KO growth 0.9*.
For Cc1onc(-c2ccccc2Cl)c1C(=O)N1CCN(c2ccccc2)CC1 the results were HCT116 PTEN-null 65, H69AR growth 86K 20*, HUVEC prolif 384 99, bCat KO growth 70 and Lung fibro prol 93.
Screening Cc1cc(N2CCN(c3ccccc3)CC2)n2c(n1)nc1ccccc12 returned HCT116 PTEN-null 76, H69AR growth 86K 65, HUVEC prolif 384 94, bCat KO growth 84 and Lung fibro prol 105.
For C=CCc1cc(Cl)ccc1OCCCNC(C)CC (stereo not drawn) the results were HCT116 PTEN-null 29 and bCat KO growth 25.
`Cn1c(C2CCCN2C(=O)OC(C)(C)C)n[nH]c1=S` (stereo not drawn) gave HCT116 PTEN-null 107, H69AR growth 86K 1.8*, HUVEC prolif 384 96, bCat KO growth 88 and Lung fibro prol 92.
`COc1cc(CNCc2ccccn2)ccc1OCc1ccc(Cl)cc1Cl` gave HCT116 PTEN-null 3.5* and bCat KO growth 2.4*.
Cc1ccc(NCN2C(=O)C3CC=C(Cl)CC3C2=O)cc1 (stereo not drawn) was read as HCT116 PTEN-null 97, H69AR growth 86K 90, HUVEC prolif 384 92, bCat KO growth 105 and Lung fibro prol 111.
Screening COc1ccc(CCNC(=O)c2cc(-c3ccccc3OC)on2)cc1OC returned HCT116 PTEN-null 98, H69AR growth 86K 92, HUVEC prolif 384 103 and bCat KO growth 103.
For CC(C)OC(=O)CC(=O)CSc1nc2c(cc1C#N)CCCC2 the results were HCT116 PTEN-null 56, H69AR growth 86K 68, HUVEC prolif 384 89, bCat KO growth 62 and Lung fibro prol 102.
For CC(c1ccccc1)N(NC(=O)C(O)(c1ccccc1)c1ccccc1)C(=O)c1ccccc1 (stereo not drawn) the results were HCT116 PTEN-null 1.7* and bCat KO growth 36.
CCOC(=O)c1ccc(N=Cc2nc(-c3ccccc3)oc2OC(C)=O)cc1 was read as HCT116 PTEN-null 94, H69AR growth 86K 19*, HUVEC prolif 384 55, bCat KO growth 90 and Lung fibro prol 97.
`CCc1c(C(=O)Nc2cc(C)ccc2OC)[nH]c(C)c1C(C)=O` gave HCT116 PTEN-null 82, H69AR growth 86K 74, HUVEC prolif 384 66, bCat KO growth 78 and Lung fibro prol 92.
`COC(=O)Cc1c(C)c2c(O)cc(C)cc2oc1=O` gave HCT116 PTEN-null 107 and bCat KO growth 101.
For CCn1c(Sc2ccc(N)cc2Cl)nc2ccccc21 the results were HCT116 PTEN-null 58, H69AR growth 86K 34*, HUVEC prolif 384 108, bCat KO growth 69 and Lung fibro prol 94.
Screening COc1ccc(OCC(O)Cn2c(=N)n(CCN3CCCCC3)c3ccccc32)cc1 (stereo not drawn) returned HCT116 PTEN-null 26, H69AR growth 86K 95, HUVEC prolif 384 40, bCat KO growth 26 and Lung fibro prol 63.
